Compound activity from PubChem.
An excerpt weighted towards active compounds, which were near 3.3% of everything screened.
PRMT1 inh – blocks human protein arginine methyltransferase 1; inhibition, % at 2.79 µM; recombinant PRMT1, activity-based probe fluorescence polarization; 1.3% of 370,000 active;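 active means inhibition above about 21% made by adding two undisclosed values, limit read from the data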
TCR-CD3 inh – inhibitors of human TCR-CD3 interaction; TAMRA-labeled TCR probe fluorescence, biochemical; inhibition, % at 9.4 µM; 0.37% of 360,000 active; in the data active means inhibition above about 19%;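 further: recombinant mutant TCR 2C K166C tagged with TAMRA read by polarization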
SIAE primary – inhibitors of human sialic acid acetylesterase SIAE; inhibition, % at 9.66 µM; 0.69% of 370,000 active; Q9HAT2; SIAE FP-Rh probe binding, fluorescence polarization; AID 1053197;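 active means inhibition above a cutoff: mean of compounds within the control limits plus 3 SD of those, cut at about 17% in these data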
Target sequence (Q9HAT2 whole entry, looked up): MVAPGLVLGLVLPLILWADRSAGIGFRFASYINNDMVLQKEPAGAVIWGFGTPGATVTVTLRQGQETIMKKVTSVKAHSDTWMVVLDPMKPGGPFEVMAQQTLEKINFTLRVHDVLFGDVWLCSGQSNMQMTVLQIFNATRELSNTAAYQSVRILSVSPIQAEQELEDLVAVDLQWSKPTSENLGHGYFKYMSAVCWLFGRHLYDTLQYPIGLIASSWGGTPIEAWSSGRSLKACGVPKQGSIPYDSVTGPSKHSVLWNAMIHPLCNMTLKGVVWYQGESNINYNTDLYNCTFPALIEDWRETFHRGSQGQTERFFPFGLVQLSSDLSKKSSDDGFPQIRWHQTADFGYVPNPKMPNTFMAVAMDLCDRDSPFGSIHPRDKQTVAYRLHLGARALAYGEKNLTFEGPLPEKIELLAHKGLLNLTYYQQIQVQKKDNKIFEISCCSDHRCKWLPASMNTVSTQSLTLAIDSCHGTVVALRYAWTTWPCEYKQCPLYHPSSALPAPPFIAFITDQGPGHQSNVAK
mABHD4 FP – ABHD4 (mouse) inhibition, primary FP screen; Q8VD66; purified mABHD4, FP-Rh probe fluorescence polarization; inhibition, % at 8.92 µM; 0.54% of 370,000 active; AID 720543;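 active means inhibition exceeding the mean over every tested compound plus 3 SD, cut at about 30% in these data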
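Assay system: mouse ABHD4 enzyme, wild type / Also added: fluorescent activity-based probe FP-Rh / Doses: single nominal dose of 8.92 µM, 0.89% DMSO final / Timing: 45 min compound pre-incubation plus 60 min probe step, 25 °C / Signal: FP readout, ex 525 nm / em 598 nm / Control set: S159A mutant/DMSO as 100%, compound-well median as 0%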
rCAG RNA binder – r(CAG) repeat RNA binding; TO-PRO-1 dye displacement fluorescence; inhibition, % at 3 µM; 1.3% of 370,000 active; AID 651821;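 active means inhibition above the plate cutoff, the mean of all test compounds on that plate plus 3 SD, cut at about 35% in these data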;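 further: higher means more dye released from RNA so lower well fluorescence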
mABHD4 conf – ABHD4 (mouse) inhibition, FP confirmation; shares compounds with mABHD4 FP; purified mABHD4, FP-Rh probe fluorescence polarization; inhibition, % at 8.92 µM; 55% of 1,800 active; AID 720658;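 active means mean inhibition across replicates above the hit cutoff set in the primary screen, cut at about 30% in these data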
Of the large screens only hits and unclear results are named; the others gave an inactive call (follow-up assays come after a bar, where shown); ! = a repeat was not active.

Cc1cc(C(=O)O)ccc1-n1c(C)cc(/C=C(/C#N)C(=O)Nc2ccccc2)c1C	mABHD4 FP 46 | mABHD4 conf inactive
CCCCNc1c(-c2ccc(SC3CCCCC3)cc2)nc2cnccn12	mABHD4 FP 34! | mABHD4 conf inactive
Oc1ccc2[nH]cc(CCc3ccccc3)c2c1-c1ccccc1	mABHD4 FP 33 (no result: TCR-CD3 inh) | mABHD4 conf inactive
CC1=NN(c2nc(-c3ccccc3)cs2)C(=O)C1	mABHD4 FP 49, rCAG RNA binder 68 | mABHD4 conf 146
CC(=O)N1CCC(=NNc2nc3ccccc3[nH]2)CC1	mABHD4 FP 30 | mABHD4 conf inactive
Cc1ncc(CO)c(/C=N/NC(=O)c2cc(Br)ccc2O)c1O	none
CCOC(=O)CC[C@@]1(C(=O)OCC)C[C@@H](CC(=O)NCCCN2CCCC2=O)C(=O)N2CCCC=C21	none (no result: TCR-CD3 inh)
Cc1ccccc1CN1CCCCC(NC(=O)Cc2cccs2)C1=O (stereo unspecified)	none (no result: TCR-CD3 inh)
COCCn1c(-c2ccc(OC)cc2)nc2ccccc21	none
O=c1ccc2nc3ccccc3sc-2c1	PRMT1 inh 22, mABHD4 FP 66 | mABHD4 conf 37
N#Cc1cccc(C(=O)C(=O)N2CCC(c3ccccc3)CC2)c1	none
CCOc1ccccc1N(CC(=O)N1CCN(Cc2ccccc2)CC1)S(=O)(=O)c1ccccc1	none
Nc1ccc2ncccc2c1	none
Cn1c(N)c(C(=O)COC(=O)CCC(=O)c2cccs2)c(=O)n(C)c1=O	none
CCOC(=O)CSc1nc(Nc2ccc3c(c2)OCO3)c2ccccc2n1	mABHD4 FP 40 | mABHD4 conf 32
NC(=O)c1ccc(NC(=O)COc2cccc3c2CCNC3=O)cc1	mABHD4 FP 105 | mABHD4 conf inactive
CCN(CC)CCCNC(=O)c1cn(C(C)c2ccccc2)nn1 (stereo unspecified)	none (no result: TCR-CD3 inh)
CC(=O)Oc1ccc2c(=O)c(Oc3ccccc3)c(C)oc2c1OC(C)=O	mABHD4 FP 42 | mABHD4 conf inactive
O=C(NC(Cc1c[nH]c2ccccc12)C(=O)Nc1ccc(OC(F)(F)F)cc1)c1cccs1 (stereo unspecified)	none
Cc1ccnc(Nc2nc(-c3ccc(O)c(O)c3)cs2)c1	mABHD4 FP 42 | mABHD4 conf 47
CSc1nc(N2CCN(C)CC2)c2c(c1C#N)CC(C)(C)OC2	mABHD4 FP 57 | mABHD4 conf inactive
COc1ccc(C(=O)NCC(=O)N2CCN(c3ncccn3)CC2)cc1OC	none
Oc1c(Cl)cc(Oc2cc(Cl)c(O)c(CN3CCOCC3)c2)cc1CN1CCOCC1	none
COc1ccccc1NC(=S)N(CCCN1CCOCC1)Cc1cn(C)c2ccccc12	none
COC(=O)C1=C(C)N(Cc2cccc(C(F)(F)F)c2)C(=NCc2ccc3c(c2)OCO3)NC1c1ccc(F)cc1 (stereo unspecified)	mABHD4 FP 44 | mABHD4 conf 30
N#Cc1cccc(NC(=O)c2cc(C3CCCCN3S(=O)(=O)c3cccc4cccnc34)on2)c1 (stereo unspecified)	none
COc1ccc(OC)c(Nc2nc(-c3sc(NC(=O)CC(C)C)nc3C)cs2)c1	mABHD4 FP 35 | mABHD4 conf 54
COC(=O)CNC(c1ccccc1)c1cc(Br)ccc1NC(=O)CCN1CCOCC1 (stereo unspecified)	none
O=S1(=O)CC(N2CCN(CCO)CC2)CN1CCc1ccccc1 (stereo unspecified)	none
Cc1ccc(C=Nc2ccc(N(C)C)cc2)o1	mABHD4 FP 40 | mABHD4 conf 34
COC(=O)C1=C(C)N(Cc2ccc(C(F)(F)F)cc2)C(=NCc2ccccc2)NC1c1cccc(F)c1 (stereo unspecified)	mABHD4 FP 34 | mABHD4 conf 46
COc1cc(/C=N/NC(=O)NC23CC4CC(CC(C4)C2)C3)ccc1O	none
COCCCNC(=O)C[C@H]1C[C@@]2(C(=O)OC)C(=C[C@H](C(C)C)O[C@@H]2C2CC2)N(CCC2=CCCCC2)C1=O	none (no result: TCR-CD3 inh)
CC(C)c1ccccc1NC(=O)[C@@H]1CCCN1S(=O)(=O)c1cccc2cccnc12	none (no result: TCR-CD3 inh, rCAG RNA binder)
COc1ccc(C(=O)C2CCN(c3ncnc4sccc34)CC2)cc1	none (no result: TCR-CD3 inh, rCAG RNA binder)
COc1ccc(CCNC(=O)Cn2ncc3c2-c2cc(C)ccc2OC3)cc1	none (no result: TCR-CD3 inh)
Cc1csc(NC(=O)c2ccc(COc3cccc(F)c3)o2)n1	none (no result: TCR-CD3 inh)
C[C@@H](CCCCC1(C)OCCO1)CCC(=O)N(c1ccccc1)c1ccccc1	none (no result: TCR-CD3 inh)
COc1ccc(NS(=O)(=O)c2cc(N)ccc2N2CCCC2)cc1	mABHD4 FP 39 | mABHD4 conf 32
Cc1ccc(Nc2cc(C)c3c(O)cccc3n2)cc1C	SIAE primary 18, mABHD4 FP 44 | mABHD4 conf 51
Cc1cccc(Nc2nc(-c3ccc(O)c(O)c3)cs2)n1	mABHD4 FP 34 | mABHD4 conf 57
Cc1nc2sc(C(=O)NCc3nccs3)c(N)c2c(C)c1Cl	none (no result: TCR-CD3 inh)
C=CCNC(=O)c1onc(CSc2ccccc2F)c1C(=O)O	none
C/C(=N\NC(=O)c1ccccc1)c1ccc(N2CCOCC2)cc1	mABHD4 FP 71 | mABHD4 conf inactive
COC(=O)C1CN(Cc2cn(Cc3ccc(OC)cc3)nn2)CCS(=O)(=O)N1Cc1ccc(C)cc1 (stereo unspecified)	none (no result: TCR-CD3 inh)
CC1CCC2(CC1)CCC2NCc1ccc(Br)cc1 (stereo unspecified)	none (no result: TCR-CD3 inh, rCAG RNA binder)
O=C(CCNS(=O)(=O)c1ccc(Br)cc1)NCC(c1cccs1)N1CCOCC1 (stereo unspecified)	none
CC(=O)Nc1ccc2c(c1)C(=O)N(C)[C@H]1CC[C@H](CC(=O)NCc3ccc(F)cc3)O[C@@H]1CO2	none (no result: TCR-CD3 inh)
CN(C(=O)Cn1cnc2ccccc2c1=O)C1CCS(=O)(=O)C1 (stereo unspecified)	mABHD4 FP 49.7 | mABHD4 conf inactive
COc1cc(NC(=O)CSc2nc3ccccc3cc2C)c(C(=O)O)cc1OC	none
CCOc1ccc(N2C(=O)C(Cl)=C(Nc3ccccc3O)C2=O)cc1	PRMT1 inh 22, mABHD4 FP 34 | mABHD4 conf inactive
Cc1c(CCOC(=O)C2C3CC4CC(C3)CC2C4)sc[n+]1CC(=O)c1ccc(Br)cc1 (stereo unspecified)	mABHD4 FP 32.5! | mABHD4 conf 35.9
N/C(=N\OC(=O)c1ccc(F)cc1)c1cccc([N+](=O)[O-])c1	none
O=C1c2ccccc2C(=O)c2cc(S(=O)(=O)Nc3ccccc3)ccc21	mABHD4 FP 40 | mABHD4 conf 53
N#Cc1c(N2CCCC(O)C2)nc(N)c2c(N)nc3c(c12)CC(=O)N3C12CC3CC(CC(C3)C1)C2 (stereo unspecified)	none
CCn1cnc2cc(NCc3cccc(OC)c3O)ccc21	mABHD4 FP active | mABHD4 conf inactive
